Laboratory results from ChEMBL document CHEMBL1126312, “Synthesis and evaluation of 3-substituted 17-methylmorphinan analogs as potential anticonvulsant agents” (J Med Chem, 1992).
pIC50: −log10 of the molar value. Activity calls are given as the source filed them. The calls are words filed in the database; no cut-off is given here.

Tests used:
[1] = biological target: T1, Glutamate [NMDA] receptor (Homo sapiens) (UniProt Q05586+Q12879+Q13224+O15399+O60391+Q14957+Q8TCU5); conditions: Cavia porcellus; 10e-5 M
[2] = biological target: T2, Glutamate NMDA receptor (Rattus norvegicus) (UniProt P35439+Q00959+Q00960+Q00961+Q62645+Q8VHN2+Q9R1M7); conditions: 10e-5 M
[3] = biological target: T1, Glutamate [NMDA] receptor (Homo sapiens); conditions: Cavia porcellus; Plasma; 10e-5 M
[4] = biological target: T2, Glutamate NMDA receptor (Rattus norvegicus); assay: Binding affinity against PCP binding site associated with N-methyl-D-aspartate glutamate receptor from rat synaptic plasma membrane(SPM) determined using [3H]TCP as radioligand.;NA = No effect; conditions: concentration not given here
Method in brief: (§1)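 Crude rat brain synaptic plasma membranes (cerebellum removed, extensively washed) were used in 5 mM Tris-HCl pH 7.4. [3H]TCP at 5 nM final was incubated with ~0.2 mg membranes for 60 min at 23 °C. Nonspecific binding was defined with cold phencyclidine. Samples were filtered on GF/B pre-soaked in 0.5% PEI, washed with 5 mM Tris pH 7.7 and counted.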

Rattus norvegicus [5] = assay: Anticonvulsant activity in rat supramaximal electroshock (MES) test within a dose range of 15-60 mg/kg.; format: functional
Method in brief: (§2)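 The compound was given sc in freshly diluted normal saline at 1-2 mL/kg across the stated dose range, with vehicle-injected controls. MES protection was scored 30 min post-dose, with n = 10 rats. ED50 was derived from the dose-response and reported with 95% confidence limits, in mg/kg and µmol/kg.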

Glutamate NMDA receptor [6] = assay: Binding affinity against dextromethorpin binding site of N-methyl-D-aspartate glutamate receptor from rat brain using [3H]1
Method in brief: (§3)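 Rat brain membranes were the 100000g pellet of the 1000g supernatant, in 50 mM Tris-HCl pH 7.4. [3H]dextromethorphan (5 nM final) was incubated with ~0.3 mg membranes for 20 min at 23 °C, with displacer at 10^-9–10^-5 M. Nonspecific binding was defined with 100 µM unlabelled ligand. Samples were filtered on GF/B in cold Tris/choline chloride/Triton wash and counted by scintillation.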

Rattus norvegicus [7] = assay: Anticonvulsant activity in rat supramaximal electroshock (MES) test within a dose range of 15-60 mg/kg administered subcutaneously; format: functional; conditions: sc
Method in brief: as §2

[8] = biological target: Glutamate [NMDA] receptor; assay: Inhibition of [3H]1 binding to dextromethorpin binding site of guinea pig microsomal pellet P3 N-methyl-D-aspartate glutamate receptor; set-up: species or system Cavia porcellus
Method in brief: (§4)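 Guinea pig brain microsomal P3 fraction (100000g, 60 min pellet) was used in Tris-HCl pH 7.4. [3H]dextromethorphan at 5 nM final was incubated with ~0.5 mg tissue for 20 min at 23 °C, with displacer at 10^-9–10^-5 M. Nonspecific binding was defined with 100 µM unlabelled ligand. Samples were filtered on GF/B in cold Tris/choline chloride/Triton buffer and counted.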

Rattus norvegicus [9] = assay: Anticonvulsant activity in rat supramaximal electroshock (MES) test expressed as % rats protected at a dose of 1.25-10 mg/kg.; format: functional
Method in brief: (§5)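 Rats were given the compound sc in freshly diluted normal saline (DMSO or HCl-assisted dissolution for some compounds) at 1-2 mL/kg. Vehicle-injected controls were run. Rats were tested at 30 min after injection. The read-out is the % of rats protected from convulsion in the MES test at the stated doses, with n = 10 rats.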

Glutamate NMDA receptor [10] = assay: Binding affinity against glycine binding site of N-methyl-D-aspartate glutamate receptor from rat synaptic plasma membrane(SPM) using [3H]glycine; NA = No effect
[11] = biological target: Glutamate [NMDA] receptor; assay: (§6) Binding affinity against dextromethorpin binding site associated with N-methyl-D-aspartate glutamate receptor from guinea pig mitochondrial pellet P2 determined using [3H]1 as radioligand.; format: protein-complex assay, Cavia porcellus
Method in brief: (§7)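 Guinea pig brain crude mitochondrial P2 fraction (11500g pellet, De Robertis-based) was used in Tris-HCl pH 7.4. [3H]dextromethorphan at 5 nM final was incubated with ~0.3 mg tissue for 20 min at 23 °C, with displacer at 10^-9–10^-5 M. Nonspecific binding was defined with 100 µM unlabelled ligand. Samples were filtered on GF/B and counted by scintillation.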

[12] = biological target: T2, Glutamate NMDA receptor (Rattus norvegicus); assay: (§8) Binding affinity against PCP binding site associated with N-methyl-D-aspartate glutamate receptor from rat synaptic plasma membrane(SPM) determined using [3H]TCP as radioligand.; conditions: concentration not given here
Method in brief: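 Rat brain (minus cerebellum) crude synaptic plasma membranes, washed repeatedly in 5 mM Tris-HCl pH 7.4; about 0.2 mg incubated with 5 nM [3H]TCP for 60 min at 23 °C, 0.5 mL final volume. Displacers tested at 10^-9–10^-5 M; cold PCP defines nonspecific binding. Bound ligand collected by filtration on PEI-soaked GF/B filters and counted by scintillation.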

Glutamate NMDA receptor [13] = assay: (§9) Binding affinity against glycine binding site associated with N-methyl-D-aspartate glutamate receptor from rat synaptic plasma membrane(SPM) determined using [3H]glycine as radioligand.;NA = No effect
[14] = biological target: Glutamate [NMDA] receptor; assay: Binding affinity against dextromethorpin binding site associated with N-methyl-D-aspartate glutamate receptor from guinea pig mitochondriall pellet P2 determined using [3H]1 as radioligand.; format: protein-complex assay, Cavia porcellus
Method in brief: as §7

Rattus norvegicus [15] = assay: Anticonvulsant activity in rat supramaximal electroshock (MES) test expressed as % rats protected at a dose of 2.5-10 mg/kg.; format: functional
Method in brief: as §5

Glutamate NMDA receptor [16] = assay: as §8
Method in brief: as §1

[17] = biological target: T2, Glutamate NMDA receptor (Rattus norvegicus); assay: Binding affinity against dextromethorpin binding site associated with N-methyl-D-aspartate glutamate receptor from rat brain determined using [3H]1 as radioligand.; conditions: concentration not given here
Method in brief: as §3

Rattus norvegicus [18] = assay: Anticonvulsant activity in rat supramaximal electroshock (MES) test expressed as % rats protected at a dose of 12.5-50 mg/kg.; format: functional
Method in brief: as §5

Rattus norvegicus [19] = assay: Anticonvulsant activity was determined in rat supramaximal electroshock (MES) test within a dose range of 15-60 mg/kg after (sc) administration; format: functional
Method in brief: as §2

Rattus norvegicus [20] = assay: Anticonvulsant activity in rat supramaximal electroshock (MES) test expressed as % rats protected at a dose of 25-100 mg/kg.; format: functional
Method in brief: as §5

[21] = biological target: T2, Glutamate NMDA receptor (Rattus norvegicus); assay: as §8
Method in brief: as §1

Rattus norvegicus [22] = assay: Anticonvulsant activity in rat supramaximal electroshock (MES) test expressed as % rats protected at a dose of 25-50 mg/kg.; format: functional
Method in brief: as §5

Rattus norvegicus [23] = assay: Anticonvulsant activity in rat supramaximal electroshock (MES) test expressed as % rats protected at a dose of 2.5-50 mg/kg.; format: functional
Method in brief: as §5

[24] = biological target: T1, Glutamate [NMDA] receptor (Homo sapiens); assay: as §6; format: functional; conditions: Cavia porcellus; target entry is the homologue from another species; concentration not given here
Method in brief: as §7

[25] = biological target: T2, Glutamate NMDA receptor (Rattus norvegicus); assay: as §9
[26] = biological target: T1, Glutamate [NMDA] receptor (Homo sapiens); assay: Binding affinity against dextromethorpin binding site associated with N-methyl-D-aspartate glutamate receptor from guinea pig microsomal pellet P3 determined using [3H]1 as radioligand.; conditions: Cavia porcellus; target entry is the homologue from another species; concentration not given here
Method in brief: as §4

Rattus norvegicus [27] = assay: Anticonvulsant activity in rat supramaximal electroshock (MES) test expressed as % rats protected at a dose of 50 mg/kg.; format: functional
Method in brief: as §5

[28] = biological target: Glutamate [NMDA] receptor; assay: Binding affinity against dextromethorpin binding site associated with N-methyl-D-aspartate glutamate receptor from guinea pig microsomal pellet (P3) using [3H]1 as radioligand.; set-up: species or system Cavia porcellus
Method in brief: as §4

Glutamate NMDA receptor [29] = assay: Binding affinity against dextromethorpin binding site associated with N-methyl-D-aspartate glutamate receptor from rat brain using [3H]1 as radioligand.
Method in brief: as §3

Glutamate NMDA receptor [30] = assay: Binding affinity against glycine binding site associated with N-methyl-D-aspartate glutamate receptor from rat synaptic plasma membrane using [3H]glycine as radioligand.
[31] = biological target: T2, Glutamate NMDA receptor (Rattus norvegicus); assay: Binding affinity against PCP binding site associated with N-methyl-D-aspartate glutamate receptor from rat synaptic plasma membrane(SPM) determined using [3H]TCP as radioligand; conditions: concentration not given here
Method in brief: as §1

Rattus norvegicus [32] = assay: Anticonvulsant activity in rat supramaximal electroshock (MES) test expressed as % rats protected at a dose of 5-40 mg/kg.; format: functional
Method in brief: as §5

Rattus norvegicus [33] = assay: Anticonvulsant activity in rat supramaximal electroshock (MES) test expressed as % rats protected at a dose of 40 mg/kg.; format: functional
Method in brief: as §5

Rattus norvegicus [34] = assay: Anticonvulsant activity in rat supramaximal electroshock (MES) test expressed as % rats protected at a dose of 15-60 mg/kg.; format: functional
Method in brief: as §5

Rattus norvegicus [35] = assay: Anticonvulsant activity in rat supramaximal electroshock (MES) test expressed as % rats protected at a dose of 10 and 25 mg/kg.; format: functional
Method in brief: as §5

| Compound | ED50 (Rattus norvegicus [5]) | pIC50 (Glutamate NMDA receptor [6]) | pIC50 [8] | IC50 (Glutamate NMDA receptor [10]) | pIC50 [11] | other results |
| --- | --- | --- | --- | --- | --- | --- |
| C[C@]12N[C@H](Cc3ccccc31)c1ccccc12 | – | – | – | – | – | inhibition [1]: 19%; inhibition [2]: 42%; inhibition [3]: 20% |
| CC(C)Oc1ccc2c(c1)C13CCCCC1C(C2)N(C)CC3 (centres undefined) | 9.4 µmol/kg | 6.06 | 6.92 | Not Active | 6.82 | inhibition [4]: 59%; ED50 (Rattus norvegicus [7]): 3.9 mg/kg; Protection (Rattus norvegicus [9]): 90% |
| CN(C)CCCN1c2ccccc2Sc2ccc(Cl)cc21 [CHLORPROMAZINE] | – | 5.89 | 6.22 | Not Active | 5.96 | inhibition [12]: 25% |
| CN1CC[C@]23CCCC[C@H]2[C@H]1Cc1ccc(O)cc13 [LEVORPHANOL] | 12 µmol/kg | 5.11 | 5.57 | – | – | ED50 (Rattus norvegicus [7]): 5 mg/kg; IC50 (Glutamate NMDA receptor [13]): Not Active; pIC50 [14]: 5.60; Protection (Rattus norvegicus [15]): 90%; pIC50 (Glutamate NMDA receptor [16]): 5.92 |
| CN1CCC23CCCCC2C1Cc1ccc(N)cc13 (centres undefined) | 76 µmol/kg | – | 5.36 | Not Active | 5.19 | inhibition [17]: 45%; Protection (Rattus norvegicus [18]): 100%; pIC50 (Glutamate NMDA receptor [16]): 5.11; ED50 (Rattus norvegicus [19]): 25 mg/kg |
| CN1CCC23CCCCC2C1Cc1ccccc13 (centres undefined) | – | 5.89 | 6.00 | Not Active | 5.77 | Protection (Rattus norvegicus [20]): 0%; inhibition ([21]; concentration not given here): 53% |
| CN1CCC23CCCCC2C1Cc1ccc(Cl)cc13 (centres undefined) | – | 5.96 | 6.68 | Not Active | 6.43 | Protection (Rattus norvegicus [22]): 10%; pIC50 (Glutamate NMDA receptor [16]): 5.26 |
| CN1CCC23CCCCC2C1Cc1ccc(Oc2nc(-c4ccccc4)nc4ccccc24)cc13 (centres undefined) | – | – | – | – | – | Protection (Rattus norvegicus [23]): 10%; inhibition [24]: 25%; inhibition [17]: 19%; inhibition [25]: inactive; inhibition [26]: 50% |
| c1ccc(C2(N3CCCCC3)CCCCC2)cc1 [PHENCYCLIDINE] | – | – | – | – | – | pIC50 (Glutamate NMDA receptor [16]): 6.74 |
| CN1CCC23CCCCC2C1Cc1ccc(N=C=S)cc13 (centres undefined) | – | 5.82 | 6.77 | Not Active | 6.36 | Protection (Rattus norvegicus [22]): 0%; inhibition ([21]; concentration not given here): 60% |
| CN1CCC23CCCCC2C1Cc1ccc(OCc2ccccc2)cc13 (centres undefined) | – | – | – | – | 6.57 | Protection (Rattus norvegicus [27]): 30%; pIC50 [28]: 6.82; pIC50 (Glutamate NMDA receptor [29]): 5.51; IC50 (Glutamate NMDA receptor [30]): Not Active; inhibition ([21]; concentration not given here): 39% |
| CCCCOc1ccc2c(c1)C13CCCCC1C(C2)N(C)CC3 (centres undefined) | – | 5.82 | 7.00 | Not Active | 6.80 | inhibition [31]: 58%; Protection (Rattus norvegicus [32]): 40% |
| CN(C)c1ccc2c(c1)C13CCCCC1C(C2)N(C)CC3 (centres undefined) | – | 5.36 | 5.96 | Not Active | 6.17 | inhibition [21]: 45 µM; Protection (Rattus norvegicus [33]): 40% |
| CNc1ccc2c(c1)C13CCCCC1C(C2)N(C)CC3 (centres undefined) | – | 5.44 | 5.89 | Not Active | 6.32 | Protection (Rattus norvegicus [20]): 0%; inhibition ([21]; concentration not given here): 43% |
| COc1ccc2c(c1)C13CCCCC1C(C2)N(C)CC3 (stereo not drawn) [RACEMETHORPHAN] | 109 µmol/kg | – | 6.31 | Not Active | 6.62 | ED50 (Rattus norvegicus [7]): 38 mg/kg; Protection (Rattus norvegicus [34]): 70% |
| CCOc1ccc2c(c1)C13CCCCC1C(C2)N(C)CC3 (centres undefined) | 17.4 µmol/kg | 6.38 | 6.89 | Not Active | 7.05 | inhibition [31]: 75%; ED50 (Rattus norvegicus [7]): 5.6 mg/kg; Protection (Rattus norvegicus [35]): 90% |
